These results are taken from the array DNA melting data of Ke et al. (doi:10.1101/2024.01.08.574731).

A short description of series [1]: melting temperature; fluorescence melt of hairpins on a sequencing array, two-state fit, raised by 9.35 °C to match UV melts. The following applies: sodium 0.088 M. Put shortly:
(§1)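 With Cy3 and quencher oligos annealed, library hairpins on a sequenced MiSeq flow cell were imaged for Cy3 fluorescence in 50 mM Na-HEPES pH 8.0, 25 mM NaCl, in 2.5 °C steps up to 60 °C. Melting temperature and folding enthalpy were derived from bootstrapped two-state fits of signals normalised to pre-quench Cy3 and to control constructs. Four replicates were combined by inverse variance, with fitted temperatures raised by 9.35 °C to match UV melts.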

The nature of series [2]: folding enthalpy; higher = less favourable; fluorescence melt of hairpins on a sequencing array, two-state fit. The following applies: sodium 0.088 M. Put shortly:
as §1

GTTGCCGAAAGGCGCAAC ((((((....)))..))): the Tm in series [1] was 31.9 °C. Also, the folding enthalpy in series [2] was -36.9 kJ/mol.
As for GTAAAAACGAAAGTTTAC (((..(((....)))))), the Tm in series [1] was found to be 27.8 °C. Further, the folding enthalpy in series [2] was -47.6 kJ/mol.
For GGCACGGGAAACCACGCC (((..((....))..))) the same measures were 46.2 °C and -121 kJ/mol.
On the same counts, the results for GATCGTGTTTACGATC ((((((....)))))) are 57.5 °C and -173 kJ/mol.
On the same counts, the results for GATCGATTACTCGATC ((((((....)))))) are 51 °C and -199 kJ/mol.
On to GAAAGTGGAAACATTTTC ((((.((....)).)))), for which the Tm in series [1] was found to be 32.1 °C. In series [2], the folding enthalpy was -115 kJ/mol.
As for GCTCTCCCGAAAGGGAGC (((..(((....)))))), in series [1], the Tm is 33 °C. Further, the folding enthalpy in series [2] was -30.5 kJ/mol.
For GCCGACCGAAAGGTGGC (((.(((....)))))), the Tm in series [1] was found to be 62 °C. Moreover, in series [2], the folding enthalpy is -142 kJ/mol.
Consider GATCCAGGAATGGATC ((((((....)))))), for which the Tm in series [1] was 54 °C. For the same sequence, in series [2], the folding enthalpy was -170 kJ/mol.
Consider GCCGACGAAAGTCCGGC ((((((....))).))), for which the Tm in series [1] is 61.2 °C. Also, the folding enthalpy in series [2] was -130 kJ/mol.
GACATCGGAAACAATGTC (((((.(....).))))): the Tm in series [1] amounted to 34.1 °C. In addition, the folding enthalpy in series [2] was -138 kJ/mol.
On the same counts, the results for GACGGCCGAAAGGCGTC (((.(((....)))))) are 64.8 °C and -86.2 kJ/mol.
GATTGCGAAAGCAAATC ((((((....))).))): the Tm in series [1] was determined as 50.2 °C. In series [2], the folding enthalpy is -66.6 kJ/mol.
Consider GCCCCACGAAAGTGAGGC (((.(((....))).))), for which the Tm in series [1] turned out to be 55.8 °C. The folding enthalpy in series [2] is -158 kJ/mol.
For GTACCACGAAAGTGTAC (((.(((....)))))), the Tm in series [1] stood at 42.3 °C. Besides, in series [2], the folding enthalpy was -92.2 kJ/mol.
For the sequence GCGATCGGAAACGGTTGC ((.(.((....)).).)), the Tm in series [1] came to 44.9 °C. Further, the folding enthalpy in series [2] is -124 kJ/mol.
For GATCCAATCATGGATC ((((((....)))))), in series [1], the Tm amounted to 50.8 °C. Moreover, the folding enthalpy in series [2] was -157 kJ/mol.
On to GTGAACGAAAGTTCCAC ((((((....))).))), for which the Tm in series [1] stood at 39.9 °C. Moreover, in series [2], the folding enthalpy was -66.5 kJ/mol.
For GGAATGCGAAAGCAGTCC (((.(((....))).))) the same measures were 61.2 °C and -153 kJ/mol.
In the case of GAGCTCGGAAACGAGTTC ((.((((....)))).)), in series [1], the Tm amounted to 53 °C. In addition, the folding enthalpy in series [2] is -122 kJ/mol.
On to GCAGGCGAAAGCCCTTGC ((((((....)))..))), for which the Tm in series [1] was determined as 38.9 °C. Also, the folding enthalpy in series [2] is -50 kJ/mol.
On to GTCCATGGAAACATGAAC ((.((((....)))).)), for which the Tm in series [1] was determined as 36.4 °C. The folding enthalpy in series [2] was -77.4 kJ/mol.
On the same counts, the results for GGAGGGGAAACCCTCC ((((((....)))))) are 62.8 °C and -129 kJ/mol.
On to GACGTCCGAAAGGAGTC (((.(((....)))))), for which the Tm in series [1] is 49 °C. Besides, the folding enthalpy in series [2] is -100 kJ/mol.
On to GTTGACGAAAGTCTGAAC ((((((....)))..))), for which the Tm in series [1] was determined as 25.1 °C. Also, the folding enthalpy in series [2] is -48 kJ/mol.
On to GGTACCGAAAGGTGGACC ((((((....)))..))), for which, in series [1], the Tm was found to be 37.8 °C. Besides, the folding enthalpy in series [2] was -71 kJ/mol.
Turning to TACACGAAAGTGTA (((((....))))), the Tm in series [1] was determined as 57.8 °C. The folding enthalpy in series [2] was -57.3 kJ/mol.
On the same counts, the results for GGATAAGGAAACTTATCC (((((((....))))))) are 52.8 °C and -157 kJ/mol.
As to GATCCTGGGAGGATC ((((((...)))))), in series [1], the Tm worked out at 51 °C. In series [2], the folding enthalpy was -141 kJ/mol.
As for GCTCTGCGAAAGCGCAGC (((..((....))..))), in series [1], the Tm worked out at 37.6 °C. For the same sequence, the folding enthalpy in series [2] is -47.5 kJ/mol.
Consider GATCCGTTGCCGGATC ((((((....)))))), for which the Tm in series [1] turned out to be 58.4 °C. Further, in series [2], the folding enthalpy is -196 kJ/mol.
For GTAGCTCGAAAGAGGTAC (((.(((....))).))) the same measures were 56.7 °C and -159 kJ/mol.
For the sequence GCCCAGGGAAACCTGGAC (.(((((....))))).), the Tm in series [1] stood at 49.4 °C. For the same sequence, in series [2], the folding enthalpy was -55.9 kJ/mol.
On to GTCAGTACGAAAGTAGAC (((..(((....)))))), for which the Tm in series [1] stood at 31 °C. The folding enthalpy in series [2] is -71.8 kJ/mol.
In the case of GAACATGGAAACACGTTC ((((.((....)).)))), the Tm in series [1] worked out at 33 °C. Also, in series [2], the folding enthalpy is -115 kJ/mol.
As for GTCGAGCCGAAAGGCGAC (((..(((....)))))), the Tm in series [1] is 50.3 °C. Also, the folding enthalpy in series [2] was -36.8 kJ/mol.
With GATCAAGAATTTGATC ((((((....)))))), the Tm in series [1] turned out to be 49 °C. Besides, the folding enthalpy in series [2] is -129 kJ/mol.
GCGGGGGGAAACCTCCGC ((((.((....)).)))): the Tm in series [1] turned out to be 66.7 °C. For the same sequence, the folding enthalpy in series [2] was -171 kJ/mol.
GGAGTGGGAAACTACTCC (((((.(....).))))): the Tm in series [1] came to 49.5 °C. Further, the folding enthalpy in series [2] is -104 kJ/mol.
Consider GGATCCCGAAAGGGCTCC (((.(((....))).))), for which the Tm in series [1] was found to be 51.3 °C. Further, the folding enthalpy in series [2] is -111 kJ/mol.
With GGAAGACGAAAGTCCTCC (((.(((....))).))), in series [1], the Tm came to 43 °C. Besides, the folding enthalpy in series [2] was -89.4 kJ/mol.
For GGAATGCGAAAGCAATCC (((.(((....))).))), in series [1], the Tm is 50.9 °C. In addition, in series [2], the folding enthalpy is -107 kJ/mol.
On the same counts, the results for GACGACGAAAGTCCGGTC ((((((....)))..))) are 39.3 °C and -75.2 kJ/mol.
Turning to GCCTACCCGAAAGGGGGC (((..(((....)))))), the Tm in series [1] was 52.4 °C. Also, in series [2], the folding enthalpy is -72.5 kJ/mol.
In the case of GCTTTGCGAAAGCATGGC ((..(((....)))..)), the Tm in series [1] was determined as 49.5 °C. Also, in series [2], the folding enthalpy was -70 kJ/mol.
For GGCTCCCGAAAGGGTGCC (((.(((....))).))) the same measures were 67.6 °C and -167 kJ/mol.
As to GCTTAGCGAAAGCAAGGC ((.(.((....)).).)), the Tm in series [1] stood at 38.1 °C. In addition, the folding enthalpy in series [2] is -56.4 kJ/mol.
For GTTGCGGGAAACTGCAGC (.(((.(....).))).) the same measures were 45 °C and -66.1 kJ/mol.
Turning to GCCCTCGAAAGAGATGGC ((((((....)))..))), the Tm in series [1] was 46.4 °C. For the same sequence, the folding enthalpy in series [2] is -98.7 kJ/mol.
As for GTACCAGGAAACTGGTGC (.(((((....))))).), the Tm in series [1] is 51.4 °C. Besides, the folding enthalpy in series [2] was -180 kJ/mol.
For GCGTAGGGAAACTTGCGC (((.(.(....).).))) the same measures were 42.3 °C and -119 kJ/mol.
Turning to GATTGGGGAAACCCAGTC ((.((((....)))).)), the Tm in series [1] worked out at 44.7 °C. Besides, the folding enthalpy in series [2] is -102 kJ/mol.
On the same counts, the results for GCTAAGCGAAAGCCGAGC (((..((....))..))) are 42.2 °C and -80 kJ/mol.
For GAGCTGGCGAAAGCCCTC (((..(((....)))))) the same measures were 36.6 °C and -24.3 kJ/mol.
On the same counts, the results for GCTTGACGAAAGTCGAGC (((.(((....))).))) are 63.1 °C and -163 kJ/mol.
In the case of GATCGCTCTGCGATC ((((((...)))))), in series [1], the Tm was found to be 68.5 °C. In addition, the folding enthalpy in series [2] was -175 kJ/mol.
GGAAAGGCGAAAGCCTCC (((..(((....)))))): in series [1], the Tm came out at 41.3 °C. In addition, the folding enthalpy in series [2] was -44.4 kJ/mol.
On the same counts, the results for GAGTACGAAAGTAATCTC ((((((....)))..))) are 42.5 °C and -114 kJ/mol.
In the case of GCAACCCGAAAGGGCTGC (((.(((....))).))), in series [1], the Tm was determined as 60.6 °C. In addition, the folding enthalpy in series [2] is -186 kJ/mol.
Turning to GGCTGGCGAAAGCCCGCC (((.(((....))).))), the Tm in series [1] was 63 °C. Further, in series [2], the folding enthalpy is -94.7 kJ/mol.
For GGCATCCCGAAAGGGGCC (((..(((....)))))) the same measures were 52.3 °C and -79 kJ/mol.
Turning to GGTACCGAAAGGTGACC ((((((....))).))), the Tm in series [1] was found to be 48.4 °C. For the same sequence, the folding enthalpy in series [2] is -90.1 kJ/mol.
For the sequence GTCTGCGGAAACACAGAC (((((.(....).))))), the Tm in series [1] was determined as 46.7 °C. Also, the folding enthalpy in series [2] was -184 kJ/mol.
As for GGCCCAGGAAACCGGGCC (((((.(....).))))), the Tm in series [1] worked out at 63.5 °C. For the same sequence, the folding enthalpy in series [2] was -177 kJ/mol.
On the same counts, the results for GACTGACGAAAGTCGTC (((.(((....)))))) are 52.6 °C and -59.5 kJ/mol.
For the sequence GCGAAAAGTCGC ((((....)))), in series [1], the Tm was found to be 41.7 °C. Also, the folding enthalpy in series [2] was -50.6 kJ/mol.
Consider GAAATCCCGAAAGGGTTC (((..(((....)))))), for which, in series [1], the Tm amounted to 26.2 °C. Moreover, the folding enthalpy in series [2] is -41 kJ/mol.
As for GATCTGACCCCAGATC ((((((....)))))), the Tm in series [1] amounted to 45.8 °C. In series [2], the folding enthalpy is -143 kJ/mol.
GTAATGCGAAAGCATAC (((.(((....)))))): the Tm in series [1] was determined as 46 °C. Besides, the folding enthalpy in series [2] was -55.5 kJ/mol.
For GATCCCGGAAACGAGATC ((((.((....)).)))), the Tm in series [1] amounted to 41.7 °C. The folding enthalpy in series [2] was -124 kJ/mol.
For GATCGGAACGCCGATC ((((((....)))))) the same measures were 54.7 °C and -172 kJ/mol.
As for GCGAAGTTCGC ((((...)))), in series [1], the Tm was 46.4 °C. In addition, the folding enthalpy in series [2] was -71.3 kJ/mol.
Regarding GTCGCACGAAAGTGGAC (((.(((....)))))), the Tm in series [1] was determined as 49.9 °C. Further, the folding enthalpy in series [2] is -78.7 kJ/mol.
For CGGTCTCGGAAACGACCG (((..(((....)))))), in series [1], the Tm is 46.7 °C. Moreover, the folding enthalpy in series [2] was -126 kJ/mol.
